Rows were chosen to be rich in hits. Some 2.9% of all compounds tested hit in one or more screens of this group.
Autophagy mod: autophagy modulators in MEF cells, primary screen, imaging, high-content, MEF GFP-LC3; AID 463193, 2010; calls only at 10 µM (by protocol); MEF GFP-LC3 puncta imaging; test concentration mostly 10 µM; actives 0.98% (n = 190,000);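 active means percentage of spot-positive cells more than 3 SD above its plate mean, without a fluorescence outlier flag or 80% toxicity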
Wee1 stabilizer: Wee1 degradation inhibitors, primary screen, cell-based, HeLa, Wee1K328M-luciferase, luminescence | reporter increase, % at 5 µM | HeLa Luc-Wee1K328M stability; 100% = proteasome inhibitor MG132 effect | actives 1.2% (n = 220,000);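 active means activation above the mean of all tested compounds plus 3 SD, set per screening run, cut at about 8.8% in these data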;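 further: cells exposed to compound for 20 h before luminescence read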
Target sequence (P30291 whole entry K328M): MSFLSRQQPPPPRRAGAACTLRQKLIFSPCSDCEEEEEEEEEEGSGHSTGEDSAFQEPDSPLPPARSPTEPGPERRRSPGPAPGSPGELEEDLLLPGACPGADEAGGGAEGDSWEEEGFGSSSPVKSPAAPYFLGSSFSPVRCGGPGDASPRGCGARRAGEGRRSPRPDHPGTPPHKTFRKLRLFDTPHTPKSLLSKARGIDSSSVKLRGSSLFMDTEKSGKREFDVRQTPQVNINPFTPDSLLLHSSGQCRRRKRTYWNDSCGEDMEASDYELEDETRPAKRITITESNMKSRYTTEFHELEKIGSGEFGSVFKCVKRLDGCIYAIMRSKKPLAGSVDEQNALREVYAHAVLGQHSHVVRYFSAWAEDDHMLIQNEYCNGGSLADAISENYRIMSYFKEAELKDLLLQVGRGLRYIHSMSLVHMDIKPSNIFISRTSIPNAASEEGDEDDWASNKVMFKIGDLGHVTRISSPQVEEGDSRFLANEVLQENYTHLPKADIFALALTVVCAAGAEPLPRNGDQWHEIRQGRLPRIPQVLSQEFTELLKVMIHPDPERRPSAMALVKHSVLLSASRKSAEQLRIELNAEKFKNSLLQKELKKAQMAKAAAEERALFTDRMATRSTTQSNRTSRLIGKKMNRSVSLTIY
MT stabilize HCS: microtubule stabilizers in HeLa cells, primary screen, imaging, high-content imaging | % tubulin-high responders, % at 10 µM | HeLa tubulin immunostaining HCS, 24 h; share of cells brighter than vehicle mean+2SD | actives 0.83% (n = 200,000);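 active means plate Z-score above 3 for both tubulin-high and condensed-nucleus cell shares, with cell loss under 80%, at 10 µM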;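 further: anti alpha tubulin signal scored within the nucleus-defined area of each cell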
Ins promoter up: insulin promoter activators in MIN6 cells, imaging, high-content screening, mouse beta cells; MIN6 insulin promoter-GFP reporter; stronger effect = higher value; z-score at 5 µM; actives 0.3% (n = 190,000); AID 1625, 2009;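 active means z-score above 3 at 5 µM with at least 500 cells counted in the well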
bCat nuc transl: modulators of beta-catenin nuclear translocation, primary screen, imaging, HeLa cells, immunofluorescence, high-content; actives 0.3% (n = 190,000); nuclear translocation activity, % at 5 µM;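 active means nuclear translocation activity above 50% at 5 µM, with a well cell count of 50 or more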;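 further: per-cell ratio of nuclear to cytoplasmic median beta-catenin stain intensity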
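Assay system: human HeLa cells, native beta-catenin; doses: 5 µM primary, 0.02–20 µM confirmation; incubation: compound treatment 24 h, 37°C, 5% CO2; technique: fluorescence imaging of beta-catenin antibody stain plus DAPI; measure: % activation, nuclear-to-cytoplasmic median beta-catenin signal ratio per cell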
Wee1 degr conf: Wee1 degradation inhibitors, confirmation, cell-based, HeLa, Wee1K328M-luciferase, luminescence, triplicate. shares compounds with Wee1 stabilizer. HeLa Luc-Wee1K328M degradation; vehicle 0%, proteasome-blocked wells 100%. activation, % at 5 µM. actives 4% (n = 1,100). AID 1410, 2008; in the data active means activation above about 8.9%
Of the large screens only hits and unclear results are named; the others gave an inactive call (follow-up assays come after a bar, where shown).

CC(=O)N1CCN(c2ccccc2NC(=O)Cc2ccc(Cl)cc2)CC1	none
O=C(Cn1cnc2ccccc2c1=O)Nc1ccc2c(c1)OCCO2	Wee1 stabilizer 10.9 | Wee1 degr conf inactive
Cc1cc(-n2cnc(-c3cn[nH]c3C)n2)no1	none (no result: Autophagy mod, MT stabilize HCS)
C#CCNC(=O)C1CCN(c2ccc(S(=O)(=O)N3CCOCC3)cc2Cl)CC1	none
O=C(Cn1cnc2ccccc2c1=O)OCC(=O)c1ccc2c(c1)OCCO2	Wee1 stabilizer 11.4 | Wee1 degr conf inactive
O=C(O)CCC(=O)N1N=C(c2ccccc2)CC1c1ccc2nccnc2c1 (stereo not given)	Wee1 stabilizer 13.0 | Wee1 degr conf inactive
CCCCOc1ccc(CNC(=O)NS(=O)(=O)c2ccc(OCC)cc2)cc1	Wee1 stabilizer 12.6 | Wee1 degr conf inactive
CCCCNc1nc(N)nc(-c2cc(Cl)ccc2O)n1	Wee1 stabilizer 14.1 | Wee1 degr conf inactive
O=C(CC1C(=O)N(c2ccccc2)C(=S)N1c1ccccc1)c1ccc(Br)cc1 (stereo not given)	Wee1 stabilizer 67.0 | Wee1 degr conf inactive
COc1ccc(S(=O)(=O)N2CCC(N3CCN(c4ccccc4OC)CC3)CC2)cc1	none (no result: Autophagy mod, MT stabilize HCS)
CCOC(=O)C=Nc1c(N)n(C)c(=O)n(C)c1=O	none
c1ccc2c(c1)CCCC2C1=NCCN1 (stereo not given)	none (no result: Ins promoter up, bCat nuc transl)
CC1CCCN(c2ccc(C(=O)NCc3cccs3)cn2)C1 (stereo not given)	none (no result: Ins promoter up)
Cc1cccc(C)c1NC(=O)c1c(-c2ccccc2)noc1C	Wee1 stabilizer 11.3 | Wee1 degr conf inactive
CC(=O)c1ccc(NC(=O)CSc2nnc(Cn3cnc4ccccc43)o2)cc1	Wee1 stabilizer 16.0 (no result: Ins promoter up) | Wee1 degr conf inactive
CCN(CC)CCn1c(NC(=O)c2ccc(C(F)(F)F)cc2)nc2ccccc21	Wee1 stabilizer 12.9 | Wee1 degr conf inactive
C=CCn1c(C)csc1=Nc1ccc(C(=O)O)cc1	none
Cn1cccc1/C=C(\C#N)c1ccccc1	none
CCOC(=O)c1sc(NC(=O)CNC(=O)Cn2cnc3sc(C)c(C)c3c2=O)nc1C	Wee1 stabilizer 11.1 | Wee1 degr conf inactive
COc1ccc(CNCCNC(=O)c2cccs2)c(OC)c1OC	Wee1 stabilizer 12.3 | Wee1 degr conf inactive
COc1cc([N+](=O)[O-])ccc1NC(=O)CCCOc1cc(C)ccc1C	Wee1 stabilizer 13.4 | Wee1 degr conf inactive
O=C(Nc1ccc(N2CCCC2)cc1)c1ccc(Br)o1	none
CCOC(=O)c1ccc(NC(=O)Nc2ccc3c(c2)OCCO3)cc1	none (no result: Ins promoter up)
O=C1c2cccc3c(N4CCCCC4)ccc(c23)C(=O)N1c1cccc(O)c1	none (no result: Ins promoter up)
CC(C1CC1)N(Cc1ccccc1)C(=S)Nc1cccc(C(F)(F)F)c1 (stereo not given)	none (no result: bCat nuc transl)
O=C(Nc1nc2c(s1)CCCC2)c1ccc2ncsc2c1	Wee1 stabilizer 20.3 | Wee1 degr conf inactive
COC(=O)C(Cc1c[nH]c2ccccc12)NC(C)=O (stereo not given)	Wee1 stabilizer 11.1 | Wee1 degr conf inactive
CCOC(=O)c1sc(=NC(=O)CCS(=O)(=O)c2ccccc2)n(C)c1C	none
CC(=O)NCCCc1nc2ccccc2n1Cc1ccccc1F	none (no result: Autophagy mod, MT stabilize HCS)
Cc1ccc2nc(-c3ccc(NC(=S)NC4CC(C)(C)NC(C)(C)C4)cc3)sc2c1	Wee1 stabilizer 19.9, bCat nuc transl 71.7 | Wee1 degr conf inactive
COc1ccc(C(=O)C(/C=N/O)=N/Nc2ccc(F)cc2)cc1	none
Cn1c([N+](=O)[O-])cnc1N1CCN(c2nncs2)C1=O	none (no result: Autophagy mod, MT stabilize HCS)
CC(C(=O)NCC1CCCO1)n1cc([N+](=O)[O-])cn1 (stereo not given)	none
CCCCn1c(N)c(N(CC)C(=O)c2cc(OC)cc(OC)c2)c(=O)[nH]c1=O	Wee1 stabilizer 11.3 | Wee1 degr conf inactive
COc1cc(C(=O)NCc2nnc(SCC(=O)Nc3nc4ccccc4s3)o2)cc(OC)c1OC	Wee1 stabilizer 12.3 | Wee1 degr conf inactive
COc1cc(NC(=O)Cn2ccsc2=N)cc(OC)c1	Wee1 stabilizer 13.0 (no result: Autophagy mod, MT stabilize HCS) | Wee1 degr conf inactive
CC(C)C(NC(=O)c1ccccc1)C(=O)NCCc1ccccc1 (stereo not given)	none
COc1ccc(C(O)P(=O)(OC(C)C)OC(C)C)c(OC)c1 (stereo not given)	none (no result: Autophagy mod, MT stabilize HCS)
CCNc1nc(N)nc(-c2cc(Cl)ccc2O)n1	none (no result: bCat nuc transl)
CCCCOCCCn1c(-c2ccco2)nc2nc3ccccc3nc21	none
O=C(CSc1nnc(CNC(=O)c2cccs2)o1)Nc1ccccc1	Wee1 stabilizer 18.0 | Wee1 degr conf inactive
N#Cc1cnc(SCCc2ccccc2)nc1N	Wee1 stabilizer 27.7 | Wee1 degr conf inactive
Cn1c(=O)cc(Cl)[nH]c1=O	none
O=S(=O)(c1ccc(Oc2ncnc3scc(-c4ccccc4)c23)cc1)N1CCOCC1	Wee1 stabilizer 18.5 | Wee1 degr conf inactive
Cc1ccc(C)c2nc(SCC(=O)Nc3ccc4c(c3)OCO4)c(C#N)cc12	none (no result: Autophagy mod, MT stabilize HCS)
CCn1c(Oc2ccc(F)cc2)nc2c1c(=O)n(C)c(=O)n2C	none (no result: Ins promoter up)
CCC1CCC(NC(=O)Nc2cccc(OC)c2)CC1 (stereo not given)	Wee1 stabilizer 16.3 | Wee1 degr conf inactive
CN(C(=O)c1ccccc1OC1CCN(S(C)(=O)=O)CC1)C1CCOC1 (stereo not given)	none (no result: Ins promoter up)
CCC1CCCCN1S(=O)(=O)c1ccc(NC(=O)c2cccs2)cc1 (stereo not given)	none
CO/N=C\CC(=O)Nc1ccc(F)cc1	none
CCOC(=O)COc1cc(N2C(=O)CSCC2=O)c(Cl)cc1Cl	none (no result: Ins promoter up, bCat nuc transl)
C=CCn1c(CNC(=O)c2ccccc2F)nnc1SCC(=O)NC(C)c1ccccc1 (stereo not given)	none
CN(C)CCN=Cc1c(O)n(Cc2ccc3c(c2)OCO3)c(=O)c2ccccc12	none
Cc1ccn2c(c1)nc(=S)n2C(=O)c1ccccc1	Wee1 stabilizer 14.5 | Wee1 degr conf inactive
CCOC(=O)c1ccccc1NC(=O)CN(c1ccc(OCC)cc1)S(C)(=O)=O	Wee1 stabilizer 11.6, bCat nuc transl 69.0 | Wee1 degr conf inactive
Cc1nn(-c2ccccc2)c(C)c1NC(=O)COc1ccc(Br)cc1Cl	none
COCCNC(=O)C1CCN(S(=O)(=O)c2ccccc2)CC1	none
Cc1ccc2[nH]c(C(=O)NN=C3CCCCC3)c(-c3ccccc3)c2c1	Wee1 stabilizer 15.7 | Wee1 degr conf inactive
CC(C1CC1)N(Cc1ccccc1)C(=O)NC(=O)c1ccc(F)cc1 (stereo not given)	Wee1 stabilizer 34.0 | Wee1 degr conf inactive
NS(=O)(=O)c1ccc(NC(=O)CN2C(=O)c3ccccc3C2=O)cc1	Wee1 stabilizer 19.2 (no result: Autophagy mod, MT stabilize HCS) | Wee1 degr conf inactive
O=C(N/N=C/c1ccc(F)cc1)c1ccccc1	Wee1 stabilizer 11.5 | Wee1 degr conf inactive
O=C(CS(=O)(=O)c1ccccc1)N1CCc2ccccc21	Wee1 stabilizer 12.2 | Wee1 degr conf inactive

Screening data (PubChem)
